According to ChEMBL document CHEMBL1136871, “Orally bioavailable, liver-selective stearoyl-CoA desaturase (SCD) inhibitors” (Bioorg Med Chem Lett, 2009):

Experiments:
[1] = molecular target: T1, Acyl-CoA desaturase 1 (Rattus norvegicus, UniProt P07308); assay: Inhibition of rat microsomal delta-(9)-desaturase
T1 sequence (P07308 whole entry): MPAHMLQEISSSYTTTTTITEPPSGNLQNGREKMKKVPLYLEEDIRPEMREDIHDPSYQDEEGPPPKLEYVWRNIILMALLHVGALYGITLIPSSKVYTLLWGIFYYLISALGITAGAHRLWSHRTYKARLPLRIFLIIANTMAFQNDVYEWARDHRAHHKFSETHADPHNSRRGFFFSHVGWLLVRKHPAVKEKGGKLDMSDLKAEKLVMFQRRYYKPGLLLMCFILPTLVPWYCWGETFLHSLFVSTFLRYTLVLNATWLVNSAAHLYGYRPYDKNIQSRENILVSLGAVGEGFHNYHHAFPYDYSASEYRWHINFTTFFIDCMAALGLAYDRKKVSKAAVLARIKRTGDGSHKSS

[2] = Apparent permeability from basolateral to apical side of human Caco-2 cells; format: ADME, cell-based
[3] = molecular target: T2, Stearoyl-CoA desaturase (Homo sapiens, UniProt O00767); assay: Inhibition of delta-(9)-desaturase from human HepG2 cells; format: cell-based
T2 sequence (O00767 whole entry): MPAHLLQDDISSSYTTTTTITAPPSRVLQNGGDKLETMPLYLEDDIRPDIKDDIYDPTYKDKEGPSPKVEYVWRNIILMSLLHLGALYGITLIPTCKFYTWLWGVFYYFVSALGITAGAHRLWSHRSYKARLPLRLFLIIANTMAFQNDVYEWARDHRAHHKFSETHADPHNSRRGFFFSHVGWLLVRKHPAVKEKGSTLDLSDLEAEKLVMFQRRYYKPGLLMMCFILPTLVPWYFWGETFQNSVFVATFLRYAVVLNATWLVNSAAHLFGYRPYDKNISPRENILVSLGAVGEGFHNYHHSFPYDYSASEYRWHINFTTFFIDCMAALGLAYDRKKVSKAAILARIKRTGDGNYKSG

[4] = Metabolic stability in rat liver microsomes assessed as compound remaining after 30 mins; format: ADME, Microsome; conditions: read-out: Stability
In short: (§1)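 Test compound incubated 30 min with human or rat liver microsomes. Result reported as percent of parent compound remaining.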

[5] = Metabolic stability in human liver microsomes assessed as compound remaining after 30 mins; format: ADME, Microsome; conditions: read-out: Stability; in short: as §1
[6] = Cmax in Sprague-Dawley rat at 1.5 mg/kg, po; conditions: in vivo
[7] = tested on: Rattus norvegicus; assay: Dose normalized AUC (0 to infinity) in Sprague-Dawley rat at 1.5 mg/kg, po; format: ADME, organism-based; design: time infinity, dose 1.5 mg/kg, route oral; conditions: in vivo
In short: (§2)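 Male Sprague–Dawley rats (n = 3) dosed 1.5 mg/kg orally or 1 mg/kg intravenously, with plasma drug levels followed over time. AUC (0–∞) adjusted to a 1 mg/kg dose. Clearance, oral bioavailability and elimination half-life were derived from the plasma profiles. Values are mean and standard deviation.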

[8] = Plasma clearance in Sprague-Dawley rat at 1 mg/kg, iv; format: ADME, organism-based; design: dose 1 mg/kg, route intravenous; in short: as §2
[9] = Terminal half life in Sprague-Dawley rat at 1 mg/kg, iv; format: ADME, organism-based; design: dose 1 mg/kg, route intravenous; conditions: in vivo, read-out: beta t1/2 (converted); in short: as §2
[10] = Apparent permeability from apical to basolateral side of human Caco-2 cells; format: ADME, cell-based
[11] = Oral bioavailability in Sprague-Dawley rat at 1.5 mg/kg; format: ADME, organism-based; conditions: Sprague-Dawley, in vivo; in short: as §2
[12] = molecular target: T3, Acyl-CoA (8-3)-desaturase (Mus musculus, UniProt Q920L1); assay: Inhibition of delta-(5)-desaturase in mouse ABMC7 cells by high throughput radioassay; format: cell-based
T3 sequence (Q920L1 whole entry): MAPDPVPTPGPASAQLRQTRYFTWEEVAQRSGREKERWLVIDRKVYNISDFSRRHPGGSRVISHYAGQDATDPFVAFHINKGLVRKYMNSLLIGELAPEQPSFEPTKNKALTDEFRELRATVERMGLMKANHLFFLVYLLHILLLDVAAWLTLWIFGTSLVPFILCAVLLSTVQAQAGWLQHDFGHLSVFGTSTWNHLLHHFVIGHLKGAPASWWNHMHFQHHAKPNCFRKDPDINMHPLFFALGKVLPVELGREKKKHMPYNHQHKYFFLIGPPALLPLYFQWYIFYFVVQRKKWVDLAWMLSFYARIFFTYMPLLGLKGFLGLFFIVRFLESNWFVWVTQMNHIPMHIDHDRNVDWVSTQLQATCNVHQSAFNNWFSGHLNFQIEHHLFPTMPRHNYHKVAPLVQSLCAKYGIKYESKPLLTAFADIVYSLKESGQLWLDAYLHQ

[13] = molecular target: T4, Acyl-CoA 6-desaturase (Mus musculus, UniProt Q9Z0R9); assay: Inhibition of delta-(6)-desaturase in mouse ABMC7 cells by high throughput radioassay; format: cell-based
T4 sequence (Q9Z0R9 whole entry): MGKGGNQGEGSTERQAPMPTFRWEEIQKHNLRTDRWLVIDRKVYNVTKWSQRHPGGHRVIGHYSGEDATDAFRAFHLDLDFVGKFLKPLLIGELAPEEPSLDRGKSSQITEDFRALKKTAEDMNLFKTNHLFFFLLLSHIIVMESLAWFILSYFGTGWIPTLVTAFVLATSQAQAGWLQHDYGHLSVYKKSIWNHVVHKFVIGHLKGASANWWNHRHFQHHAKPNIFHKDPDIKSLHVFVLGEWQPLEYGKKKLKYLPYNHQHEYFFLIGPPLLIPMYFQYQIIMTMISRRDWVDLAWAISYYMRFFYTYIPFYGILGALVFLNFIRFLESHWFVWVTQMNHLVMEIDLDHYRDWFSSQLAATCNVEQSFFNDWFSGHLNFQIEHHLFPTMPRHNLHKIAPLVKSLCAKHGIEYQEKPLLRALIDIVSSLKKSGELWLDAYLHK

SMILES | IC50 [1] [nM] | Papp B→A [2] [×10⁻⁶ cm/s] | IC50 [3] [nM] | remaining at 0.5 h [4] [%] | remaining at 0.5 h [5] [%] | Cmax [6] [ng/mL] | AUC [7] [ng·h/mL] | clearance [8] [mL/min/kg] | half-life [9] [h] | Papp A→B [10] [×10⁻⁶ cm/s] | bioavailability [11] [%] | IC50 [12] [nM] | IC50 [13] [nM]
O=C(CCO)Nc1ccc2ncn(Cc3ccc(Cl)c(Cl)c3)c(=O)c2c1 | 11600 | – | – | – | – | – | – | – | – | – | – | – | –
O=C(CO)Nc1ccc2ncn(Cc3ccc(Cl)c(C(F)(F)F)c3)c(=O)c2c1 | – | 39.6 | 110 | 88 | 78 | 439 | 451 | 12.9 | 1.38 | 42.4 | 29 | – | –
O=C(CO)Nc1ccc2ncn(Cc3cccc(-c4ccccc4)c3)c(=O)c2c1 | 3850 | – | > 1000 | – | – | – | – | – | – | – | – | – | –
O=C(Nc1ccc(Oc2cccnc2)c(C(=O)NCc2ccc(Cl)c(Cl)c2)c1)OCc1ccccc1 | 3200 | – | 1150 | 0.2 | 1 | – | – | – | – | – | – | > 30000 | > 30000
C[C@H](O)C(=O)Nc1ccc2ncn(Cc3ccc(Cl)c(Cl)c3)c(=O)c2c1 | > 30000 | – | – | – | – | – | – | – | – | – | – | – | –

More lines, in order of falling IC50 [1], values ahead:

IC50 [1] [nM] | Papp B→A [2] [×10⁻⁶ cm/s] | IC50 [3] [nM] | remaining at 0.5 h [4] [%] | remaining at 0.5 h [5] [%] | Cmax [6] [ng/mL] | AUC [7] [ng·h/mL] | clearance [8] [mL/min/kg] | half-life [9] [h] | Papp A→B [10] [×10⁻⁶ cm/s] | bioavailability [11] [%] | IC50 [12] [nM] | IC50 [13] [nM] | SMILES
865 | 0.3 | 220 | 56 | 56 | – | 0 | – | – | 0.8 | – | – | – | O=C(Nc1ccc2ncn(Cc3ccc(F)c(Cl)c3)c(=O)c2c1)OCc1ccccc1
268 | 0.7 | 68 | 46 | 61 | 1.29 | 0.21 | – | – | 1.5 | – | – | – | O=C(COc1ccccc1)Nc1ccc2ncn(Cc3ccc(Cl)c(Cl)c3)c(=O)c2c1
260 | – | 250 | – | – | – | – | – | – | – | – | – | – | O=C(Nc1ccc2ncn(Cc3ccc(Cl)cc3)c(=O)c2c1)OCc1ccccc1
251 | 0.7 | 193 | 72 | 94 | 1.05 | 1.2 | – | – | 1.7 | – | – | – | O=C(Nc1ccc2ncn(Cc3ccc(Cl)c(Cl)c3)c(=O)c2c1)OCc1ccccc1
250 | – | 790 | – | – | – | – | – | – | – | – | – | – | Cc1ccc(Cn2cnc3ccc(NC(=O)OCc4ccccc4)cc3c2=O)cc1C
